For orientation: IC50 means the concentration needed to halve the response being measured. Lower therefore signals greater potency. The Ki is the dissociation constant of the complex between target and ligand, obtained from inhibition or displacement. A high value points to lower affinity.

Some results are limits rather than exact numbers.

Results on 14 compounds are retold here after ChEMBL document CHEMBL1130051, “9-Benzyladenines: potent and selective cAMP phosphodiesterase inhibitors” (J Med Chem, 1997).

Experiment [1] deals with T1, Phosphodiesterase 3 (Homo sapiens, UniProt Q14432+Q13370). Description: Inhibition of phosphodiesterase 3 at 1 uM cAMP. It is filed as protein assay. A digest of the protocol: (§1)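 Enzyme activity was measured at 1 μM substrate, and the drug concentration giving 50% inhibition was taken as the IC50. IC50 was calculated by linear regression (r = 0.95) as the mean of three determinations, with experimental error about 15%. Values above 200 μM were reported as ns.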

Experiment [2] has as its target T2, Phosphodiesterase 4 (Homo sapiens, UniProt P27815+Q08499+Q07343+Q08493). Description: Inhibition of phosphodiesterase 4 at 1 uM cAMP. It is filed as protein assay. The procedure, abridged:
as §1

For experiment [3], the target named is T1, Phosphodiesterase 3. Description: Inhibitory concentration against Phosphodiesterase 3 was tested by linear regression. Type of experiment: protein assay. The procedure, abridged:
as §1

The target of experiment [4] is T3, cGMP-specific 3',5'-cyclic phosphodiesterase (Homo sapiens, UniProt O76074). Description: Inhibition of Phosphodiesterase 5.
Experiment [5] addresses T4, Adenosine receptor A1 (Homo sapiens, UniProt P30542).
T4 sequence (P30542 whole entry): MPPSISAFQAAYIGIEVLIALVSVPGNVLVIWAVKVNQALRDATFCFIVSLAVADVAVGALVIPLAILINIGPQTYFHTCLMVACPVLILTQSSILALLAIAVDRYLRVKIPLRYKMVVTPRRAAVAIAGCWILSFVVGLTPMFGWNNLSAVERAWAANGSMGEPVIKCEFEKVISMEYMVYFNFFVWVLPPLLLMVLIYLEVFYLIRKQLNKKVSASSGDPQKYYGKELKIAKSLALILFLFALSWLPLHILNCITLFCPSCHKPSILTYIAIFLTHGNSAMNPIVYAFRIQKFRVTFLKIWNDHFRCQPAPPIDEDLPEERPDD
Description: Displacement of [3H]CHA from Adenosine A1 receptor. In general terms: Loss of bound radioactivity is the signal in a displacement assay; it reports binding, not function.

For experiment [6], the target named is Adenosine A2 receptor (Homo sapiens, UniProt P29275+P29274). Description: Displacement of [3H]NECA from Adenosine A2 receptor. It is filed as protein assay.
Experiment [7] addresses GABA-A receptor; anion channel. Description: Displacement of [3H]diazepam from rat brain GABA-A benzodiazepine receptor.
Experiment [8] concerns the target T2, Phosphodiesterase 4. Description: Inhibition of Phosphodiesterase 4. Type of experiment: protein assay.
Experiment [9] has as its target T3, cGMP-specific 3',5'-cyclic phosphodiesterase. Description: Inhibition of phosphodiesterase 5. The procedure, abridged:
as §1

Experiment [10] deals with Phosphodiesterase 1 (Homo sapiens, UniProt P54750+Q01064+Q14123). Description: Inhibition of phosphodiesterase 1. Type of experiment: protein assay. A digest of the protocol: as §1

With `CNc1nc(C(F)(F)F)nc2c1ncn2C`, the IC50 in [1] worked out at 331 µM; in experiment [2] it was 11 µM.
In the case of `CNc1ncnc2c1ncn2Cc1ccccc1F.CS(=O)(=O)O`, the concentration for half-maximal inhibition (IC50) in [3] is 121 µM; in experiment [5], above 100 µM; in experiment [6], above 100 µM; in [7] it was 13 µM; in [2], 3 µM. The Ki in experiment [4] came to 6.5 µM; in experiment [8] it was 2 µM.
Regarding `CN(C)c1nc(C(F)(F)F)nc2c1ncn2Cc1ccccc1`, the IC50 in experiment [1] worked out at 61 µM; in [2] it was 11 µM.
For `CNc1ncnc2c1ncn2Cc1ccccc1.CS(=O)(=O)O`, in that order: 339 µM and 4.6 µM.
Take `CNc1nc(C(F)(F)F)nc2c1ncn2Cc1ccccc1F`: the IC50 in experiment [1] worked out at 380 µM; in [9] it was 5 µM; in experiment [2] it was 0.04 µM; in [10], 40 µM.
Turning to `CNc1ncnc2c1nc(C)n2Cc1ccccc1F.CS(=O)(=O)O`, the IC50 in experiment [1] is above 200 µM; in experiment [2], 54 µM.
Take `Nc1ncnc2c1ncn2Cc1ccccc1` [9-BENZYL-9H-ADENINE]: the IC50 in [1] is above 200 µM; in [2], 160 µM.
As for `CCCCCC[C@@H]([C@@H](C)O)n1cnc2c(N)ncnc21` [EHNA], the Ki in [4] and in [8] was above 200 µM throughout.
With `CNc1nc(C(F)(F)F)nc2c1ncn2CCc1ccccc1`, the results for the IC50 in experiment [1] and in experiment [2] were above 200 µM and 0.75 µM, respectively.
The like results for `CNc1nc(C)nc2c1ncn2Cc1ccccc1F.CS(=O)(=O)O` were, in that order, 250 µM and 0.2 µM.
As for `Cl.Fc1ccccc1Cn1cnc2c(N3CCCCC3)ncnc21`, the IC50 in experiment [1] was above 200 µM; in experiment [2] it was 121 µM.
The like results for `Nc1nc(C(F)(F)F)nc2c1ncn2Cc1ccccc1` were, in that order, 101 µM and 1.8 µM.
The like results for `CNc1nc(-c2ccccc2)nc2c1ncn2Cc1ccccc1F.CS(=O)(=O)O` were, in that order, above 200 µM and 0.5 µM.
The like results for `CCCCNc1ncnc2c1ncn2Cc1ccccc1F.Cl` were, in that order, above 200 µM and 53 µM.
